# Screening results deposited in PubChem by several laboratories.
# A selection: hits, their analogues and other compounds. The true share with any hit is near 3.1%.
# Calb FLC – C. albicans growth modulation with fluconazole. C. albicans CaCi-2 (fluconazole-resistant clinical isolate) + fluconazole, Alamar Blue growth, 48 h. 0.57% of 300,000 active. growth inhibition, % (test concentration not listed);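 active = growth inhibition above about 58% in most replicates, limit read from the data, passing the limit was not always enough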;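 note: all wells also contain fluconazole at 8 µg/ml as a sub-toxic cotreatment; 0% = median of DMSO wells and 100% = median of geldanamycin control wells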
# T cruzi repl – T. cruzi replication inhibition; inhibition, % (test concentration not listed); 1.4% of 300,000 active; T. cruzi beta-gal in NIH3T3, luminescence, 90 h;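 active = mean inhibition across valid replicates above about 55%, limit read from the data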;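 note: signal also drops with host cell toxicity which is not excluded here; 0% = plate median of DMSO wells and 100% = zero luminescence signal; higher percent means less beta-gal luminescence so fewer parasites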
#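 System: NIH/3T3 fibroblasts plus reporter T. cruzi. Medium: DMEM plus 2% FBS. Probe or stimulus: 5000 reporter trypomastigotes per well. Compound: single 50 nL compound addition per well in DMSO. Incubation: co-culture of at least 90 h after 3 h attachment. Detection: GalScreen β-gal luminescence, detergent lysis, 60 min. Evaluation: parasite load inhibition, %.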
# H9c2 TAG inh – reduces triacylglycerol accumulation in H9c2 cells. Nile Red lipid (TAG) fluorescence; cells loaded with 200 µM oleic acid. inhibition, % at 12.5 µM. 0.66% of 230,000 active. AID 651582;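 active = pattern-corrected inhibition of lipid staining of at least 50% with the nuclear-stain viability signal not falling by more than 50%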;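 note: 0% = DMSO wells and 100% = triacsin C control wells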
# CSC inhib – cancer stem cell inhibition; cancer stem cell-like cells viability, luminescence; inhibition, % at 7.5 µM; 1.1% of 300,000 active; in the data active = inhibition above about 75%; tested in HMLE shEcad cells
# A1 inh – inhibitors of the anti-apoptotic protein A1, read as caspase activation. MEF A1-2A-BIM cells, Caspase-Glo 3/7 luminescence, 3 h; percent of clofoctol response, vehicle zero. 0.066% of 330,000 active. caspase activation, % (test concentration not listed);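 active = over half of replicate activation scores above 10%, or exactly half above 10 with the replicate mean above 10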
# Beta apoptosis – beta cell apoptosis inhibition; INS-1E cytokine-induced death, ATP luminescence, 48 h; percent of positive-control rescue, neutral wells zero; protection from apoptosis, % (concentration not given with the values); 0.8% of 300,000 active;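 active = Every replicate reaches about 75%, or at least half do and their mean reaches it too, limit read from the data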;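 note: 0% = cytokine-treated negative control wells and 100% = positive control rescue; higher means more ATP so stronger rescue from cytokine killing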
# The depositor's hits bear a star; x = no result given.
SMILES,Calb FLC,T cruzi repl,H9c2 TAG inh,CSC inhib,A1 inh,Beta apoptosis
CCOc1ccc(-n2c(SCc3nc(-c4cccs4)no3)nnc2-c2ccncc2)cc1,-2,64*,x,x,0,x
Cc1ccc2nc(N(CCCN(C)C)C(=O)c3cc4ccccc4oc3=O)sc2c1,-16,60*,x,x,3,-8
CC(=O)Oc1ccc(-c2csc(Nc3ccc(Cl)cn3)n2)cc1,-38,39,29,95*,-2,x
C[C@@H]1CN([C@H](C)CO)C(=O)c2c(c3ccccc3n2C)-c2ccccc2CO[C@H]1CN(C)Cc1ccc(C(F)(F)F)cc1,x,x,50,x,x,x
Cc1cc(C)c2nc(N3C(=O)C(O)=C(C(=O)c4ccco4)C3c3cccc(O)c3)sc2c1 (stereo unspecified),x,x,5,55,0,-3
CCN1CCN(c2cc(C)c3cc(NC(=O)CCC(=O)Nc4ccc(OC)c(OC)c4)ccc3n2)CC1,10,13,x,1,0,-6
C/C(=N\NC(=O)c1cccc(Cl)c1)C1C(=O)c2ccccc2C1=O,-16,13,1,93*,-6,10
C[C@@H](C(=O)Nc1ccc(OC(F)F)c(Cl)c1)N1C(=O)C2CC=CCC2C1=O (stereo partly specified),x,x,-7,-11,1,4
C[C@@H]1CN([C@H](C)CO)C(=O)c2cc(NC(=O)Nc3cccc4ccccc34)ccc2O[C@H]1CN(C)Cc1ccc(C(F)(F)F)cc1,x,x,10,x,x,x
COCCNc1nc(NCCNC(C)=O)c2sc(-c3ccccc3)cc2n1,x,x,10,x,x,x
COc1ccc(/C=C2\SC(=S)N(CCC(=O)N(CCO)Cc3ccccc3)C2=O)cc1OC,5,65*,x,6,0,-15
CC(=O)NCCC(=O)Nc1cc(S(=O)(=O)N2CCCCC2)ccc1N1CCCCC1,x,x,5,x,1,-5
Cc1ccc(OCCOCCNC(C)C)c(Br)c1,-13,14,6,3,0,-4
C=C(C)c1cccc(C(C)(C)NC(=O)Nc2ccc(OC)nc2)c1,6,8,x,-7,0,x
C#CCOCCOCCOCCNc1nc(N2CCN(C(=O)CCCCCCCCCCNC(=O)[C@H](CCCCN)n3cc(C[C@@H](C)CC)nn3)CC2)nc(N2CCN(C(=O)CCCCCCCCCCNC(=O)[C@@H]([C@H](C)O)n3cc(C)nn3)CC2)n1,x,x,49,19,0,99*
CC(c1nnnn1C(C)(C)C)N(Cc1cccnc1)Cc1ccccc1Cl (stereo unspecified),-1,66*,-16,-4,0,7
NC(=O)CC12CC3CC(C1)CC(CC(N)=O)(C3)C2,87*,-10,x,-4,0,-1
Nc1ccn([C@@H]2O[C@H](CNCc3ccc(OCC(=O)Nc4nccs4)cc3)[C@@H](O)[C@H]2O)c(=O)n1,x,x,2,x,x,x
O=C(Nc1ccc(N2CCCCC2)cc1)c1cc([N+](=O)[O-])cc([N+](=O)[O-])c1,-9,60*,x,6,0,9
Cc1nnc(SCC(=O)NC(C)(C)C)n1NCc1cccc(Br)c1,-30,9,13,-8,0,0
C[C@H](NC(=O)c1ccccc1Cl)C(=O)OCc1cn2cc(Cl)ccc2n1,x,-8,-15,3,0,-1
Cc1cccc(C)c1NC(=O)CN(C)C(=O)[C@H](C)NC(=O)c1ccco1,x,x,10,-9,-1,2
COc1cc(/C=C/C(=O)c2ccc3c(c2)OCO3)cc(Cl)c1O,4,-20,x,113*,0,-2
CCOC(=O)C1CCCN(S(=O)(=O)c2cc(Br)cc3c2N(C(=O)CC)CC3)C1 (stereo unspecified),-9,9,x,-10,0,-5
COc1cccc(F)c1C(C[N+](=O)[O-])c1c(N)n(C)c(=O)n(C)c1=O (stereo unspecified),101*,-2,47,71,1,97*
SMILES,Calb FLC,T cruzi repl,H9c2 TAG inh,CSC inhib,A1 inh,Beta apoptosis
O=S(=O)(NC1CC1)c1ccc(Br)cc1N1CCC[C@H]1CO,x,x,-13,x,x,x
C=C1C(=O)C=C2CN(C(=O)c3ccccc3)[C@@](Cc3ccc(F)cc3)(C(=O)OC)[C@@H]12,-1,50,109,-2,0,113*
O=[N+]([O-])c1cc(Cl)c2cccnc2c1O,102*,-7,10,98*,0,-14
N#Cc1c(NCCCO)nc(NCc2ccccc2)c2c1CCN(Cc1ccccc1)C2,26,35,9,-2,2,21
COc1cc(/C=C2\CC/C(=C\c3cc(OC)c(O)c(OC)c3)C2=O)cc(OC)c1O,x,x,1,86*,0,89*
CCN(CC)CCC(=O)Nc1cccc2c1C(=O)c1ccccc1C2=O,-16,56*,93*,25,0,98*
COc1ccc(-c2cc(C(=O)N3CC4(C)CC3CC(C)(C)C4)no2)cc1OC (stereo unspecified),16,18,x,83*,0,-8
COc1cc(CNCCc2ccccc2F)ccc1OCC(=O)N1CCCCC1,-30,62*,2,21,1,-1
Cc1ccc([C@H]2N[C@]3(CCCN(CC4CCCCC4)C3=O)[C@H]3C(=O)N(C)C(=O)[C@@H]23)cc1,x,x,-1,x,x,x
O=C(Cc1ccccc1)NCC(=O)N/N=C/c1ccc([N+](=O)[O-])s1,10,49,x,x,0,-13
Cc1cccc(Nc2nc(-c3ccncc3)cs2)c1,20,61*,130,43,0,-11
Cn1nc(-c2ccc(Cl)cc2)nc2c(=O)n(C)c(=O)nc1-2,71,56*,x,119*,-8,99*
COC(=O)NC(=S)Nc1ccc(Oc2ccc(Cl)cc2Cl)c(Cl)c1,-6,62*,6,x,0,3
CCCCN(C=O)c1c(CC)nc2c(OCC(=O)c3ccc(F)cc3)cccn12,x,x,-27,x,x,x
COc1ccccc1/C=C/C(=O)OCC(=O)NCc1ccc2c(c1)OCO2,x,x,-4,-10,-3,-3
CC(NC(=O)c1ccc([N+](=O)[O-])o1)C12CC3CC(CC(C3)C1)C2 (stereo unspecified),2,51,x,97*,0,x
CC(C)N(Cc1ccccc1)S(=O)(=O)c1ccc(F)cc1,-5,16,x,-9,0,47
Cc1cc([N+](=O)[O-])ccc1NC(=O)/C=C/c1cccs1,20,-4,x,1,1,2
N#C/C(=C\c1c(F)cccc1Cl)c1nn(-c2ccccc2)c(-n2cccc2)c1C#N,-6,41,5,94*,0,45
CC(Sc1nnc(Cc2cccs2)n1C1CC1)C(=O)NC1CCS(=O)(=O)C1 (stereo unspecified),x,x,-8,x,x,x
c1ccc(-c2cc(-c3ccncc3)nc3ccc4ccccc4c23)cc1,3,36,x,102*,0,0
O=C(Nc1cccnc1)c1cccs1,-4,-49,x,17,-2,89*
Cc1nnc2n(-c3ccccc3)c(=O)c3c4c(sc3n12)COC(C(C)C)C4 (stereo unspecified),4,1,11,-12,0,-10
